Reference: ChEMBL document CHEMBL1124106, “Synthesis of diethylenetriaminepentaacetic acid conjugated inulin and utility for cellular uptake of liposomes” (J Med Chem, 1988)
“And” between values parts separate entries of the source, which are not always exact repeats. Equal values may be shown once.

Key:
[1] = (§1) Biodistribution of compound in mice excretion after 1 hr of intravenous injection; type: ADME, organism-based; details: mouse, excretion (excreta, not specified further), read-out: ID
Outline: (§2)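 BALB/c mice (about 25 g), n = 4. Free ¹¹¹In- or ⁶⁷Ga-labeled compound (50–100 μL, about 100 000 cpm) was injected into a tail vein. Mice were held in separate cages and killed by cervical dislocation, with blood and cumulative excreta collected. Tissues were rinsed, blotted, weighed and γ-counted, with blood background subtracted (blood volume 8.0%). Values are % injected dose ± SD.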

Mus musculus [2] = assay: as §1; type: ADME, organism-based; details: in vivo, 1 h; outline: as §2
Mus musculus [3] = assay: Biodistribution in mice fat, after 1 hr of intravenous administration of 1-2 ug ofcompound (entrapped in bovine brain sphingomyelin/ cholesterol multilamellar vehicles); type: ADME, organism-based; details: in vivo
Outline: (§3)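 BALB/c mice (about 25 g), 3–5 per group, given 50–100 μL tail-vein injection of 111In-labeled conjugate entrapped in SM/CH (2:1 mol/mol) multilamellar vesicles, approx. 100 000 cpm; dose 1–2 μg phospholipid/g body weight. Killed by cervical dislocation at set times; blood, cumulative excretion and rinsed, blotted, weighed tissues γ-counted, blood background subtracted. Result is % injected dose ± SD.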

Mus musculus [4] = assay: Biodistribution in mice skin, after 24 hr of intravenous aadministration of 1-2 ug of compound (entrapped in bovine brain sphingomyelin/ cholesterol multilamellar vehicles); type: ADME, organism-based, Zone of skin; details: in vivo; outline: as §3
Mus musculus [5] = assay: Biodistribution of compound in mice intestine after 21 hr of intravenous injection; type: ADME, organism-based; details: in vivo; outline: as §2
Mus musculus [6] = assay: Biodistribution in mice liver, after 12 hr of intravenous administration of 1-2 ug of compound (entrapped in bovine brain sphingomyelin/ cholesterol multilamellar vehicles); type: ADME, organism-based; details: in vivo; outline: as §3
[7] = Biodistribution in mice excretion, after 1 hr of intravenous administration of 1-2 ug of compound (entrapped in bovine brain sphingomyelin/ cholesterol multilamellar vehicles); type: ADME, organism-based; details: mouse, excretion (excreta, not specified further), read-out: ID; outline: as §3
Mus musculus [8] = assay: Biodistribution of compound in mice blood after 0.17 hr of intravenous injection; type: ADME, organism-based; details: in vivo; outline: as §2
Mus musculus [9] = assay: Biodistribution in mice carcass, after 48 hr of intravenous administrating 1-2 ug of compound (entrapped in bovine brain sphingomyelin/ cholesterol multilamellar vehicles); type: ADME, organism-based; details: in vivo; outline: as §3
Mus musculus [10] = assay: Biodistribution in mice brain, after 24 hr of intravenous administration of 1-2 ug of compound (entrapped in bovine brain sphingomyelin/ cholesterol multilamellar vehicles); type: ADME, organism-based; details: in vivo; outline: as §3
Mus musculus [11] = assay: Biodistribution of compound in mice blood after 1 hr of intravenous injection; type: ADME, organism-based; details: in vivo; outline: as §2
Mus musculus [12] = assay: Biodistribution in mice liver, after 48 hr of intravenous administration of 1-2 ug ofcompound (entrapped in bovine brain sphingomyelin/ cholesterol multilamellar vehicles); type: ADME, organism-based; details: in vivo; outline: as §3
Mus musculus [13] = assay: Biodistribution in mice intestine, after 12 hr of intravenous administration of 1-2 ug of compound (entrapped in bovine brain sphingomyelin/ cholesterol multilamellar vehicles); type: ADME, organism-based; details: in vivo; outline: as §3
Mus musculus [14] = assay: Biodistribution in mice spleen, after 1 hr of intravenous aadministration of 1-2 ug of compound (entrapped in bovine brain sphingomyelin/ cholesterol multilamellar vehicles); type: ADME, organism-based; details: in vivo; outline: as §3
Mus musculus [15] = assay: Biodistribution in mice spleen, after 12 hr of intravenous administration of 1-2 ug of compound (entrapped in bovine brain sphingomyelin/ cholesterol multilamellar vehicles); type: ADME, organism-based; details: in vivo; outline: as §3
Mus musculus [16] = assay: Biodistribution in mice leg muscle, after 24 hr of intravenous administration of 1-2 ug of compound (entrapped in bovine brain sphingomyelin/ cholesterol multilamellar vehicles); type: ADME, organism-based, Muscle tissue; details: in vivo; outline: as §3
Mus musculus [17] = assay: Biodistribution in mice spleen, after 24 hr of intravenous administration of 1-2 ug of compound (entrapped in bovine brain sphingomyelin/ cholesterol multilamellar vehicles); type: ADME, organism-based; details: in vivo; outline: as §3
Mus musculus [18] = assay: Biodistribution in mice heart, after 48 hr of intravenous administration of 1-2 ug of compound (entrapped in bovine brain sphingomyelin/ cholesterol multilamellar vehicles); type: ADME, organism-based; details: in vivo; outline: as §3
[19] = (§4) Biodistribution of compound in mice excretion after 21 hr of intravenous injection; type: ADME, organism-based; details: mouse, excretion (excreta, not specified further), read-out: ID; outline: as §2
Mus musculus [20] = assay: as §4; type: ADME, organism-based; details: in vivo, 21 h; outline: as §2
Mus musculus [21] = assay: Biodistribution in mice blood, after 48 hr of intravenous administration of 1-2 ug of compound (entrapped in bovine brain sphingomyelin/ cholesterol multilamellar vehicles); type: ADME, organism-based; details: in vivo; outline: as §3
Mus musculus [22] = assay: Biodistribution in mice carcass, after 12 hr of intravenous administration of 1-2 ug of compound (entrapped in bovine brain sphingomyelin/ cholesterol multilamellar vehicles); type: ADME, organism-based; details: in vivo; outline: as §3
Mus musculus [23] = assay: Biodistribution in mice leg muscle, after 1 hr of intravenous administration of 1-2 ug ofcompound (entrapped in bovine brain sphingomyelin/ cholesterol multilamellar vehicles); type: ADME, organism-based, Muscle tissue; details: in vivo; outline: as §3
Mus musculus [24] = assay: Biodistribution of compound in mice intestine after 1 hr of intravenous injection; type: ADME, organism-based; details: in vivo; outline: as §2
Mus musculus [25] = assay: Biodistribution in mice skin, after 12 hr of intravenous administration of 1-2 ug of compound (entrapped in bovine brain sphingomyelin/ cholesterol multilamellar vehicles); type: ADME, organism-based, Zone of skin; details: in vivo; outline: as §3
Mus musculus [26] = assay: Biodistribution in mice stomach, after 48 hr of intravenous administration of 1-2 ug of compound (entrapped in bovine brain sphingomyelin/ cholesterol multilamellar vehicles); type: ADME, organism-based; details: in vivo
Outline: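 BALB/c mice (about 25 g), groups of 2–5. Compound ¹¹¹In-loaded into SM/CH (2:1, mol/mol) multilamellar vesicles, given as a single tail-vein injection. Lipid dose was 1–2 μg phospholipid/g body weight, in 50–100 μL carrying about 100 000 cpm. Mice were killed by cervical dislocation. Organs were rinsed, blotted, weighed and γ-counted, with blood background subtracted. Values are % injected dose ± SD.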

Mus musculus [27] = assay: Biodistribution of compound in mice leg muscle after 1 hr of intravenous injection; type: ADME, organism-based, Muscle tissue; details: in vivo; outline: as §2
Mus musculus [28] = assay: Biodistribution of compound in mice tail after 1 hr of intravenous injection; type: ADME, organism-based; details: in vivo; outline: as §2
Mus musculus [29] = assay: Biodistribution of compound in mice tail after 21 hr of intravenous injection; type: ADME, organism-based; details: in vivo; outline: as §2
Mus musculus [30] = assay: Biodistribution in mice kidneys, after 48 hr of intravenous administration of 1-2 ug of compound (entrapped in bovine brain sphingomyelin/ cholesterol multilamellar vehicles); type: ADME, organism-based, Kidney; details: in vivo; outline: as §3
Mus musculus [31] = assay: Biodistribution in mice intestine, after 1 hr of intravenous administration of 1-2 ug of compound (entrapped in bovine brain sphingomyelin/ cholesterol multilamellar vehicles); type: ADME, organism-based; details: in vivo; outline: as §3
Mus musculus [32] = assay: Biodistribution in mice lung, after 24 hr of intravenous administration of 1-2 ug of compound (entrapped in bovine brain sphingomyelin/ cholesterol multilamellar vehicles); type: ADME, organism-based; details: in vivo; outline: as §3
Mus musculus [33] = assay: Biodistribution of compound in mice spleen after 0.17 hr of intravenous injection; type: ADME, organism-based; details: in vivo; outline: as §2
Mus musculus [34] = assay: Biodistribution in mice spleen, after 48 hr of intravenous administration of 1-2 ug of compound (entrapped in bovine brain sphingomyelin/ cholesterol multilamellar vehicles); type: ADME, organism-based; details: in vivo; outline: as §3
Mus musculus [35] = assay: Biodistribution in mice kidneys, after 1 hr of intravenous administration of 1-2 ug of compound (entrapped in bovine brain sphingomyelin/ cholesterol multilamellar vehicles); details: in vivo
Mus musculus [36] = assay: Biodistribution in mice fat, after 48 hr of intravenous administration of 1-2 ug of compound (entrapped in bovine brain sphingomyelin/ cholesterol multilamellar vehicles); type: ADME, organism-based; details: in vivo; outline: as §3
Mus musculus [37] = assay: Biodistribution in mice stomach, after 1 hr of intravenous administration of 1-2 ug of compound (entrapped in bovine brain sphingomyelin/ cholesterol multilamellar vehicles); type: ADME, organism-based; details: in vivo; outline: as §3
Mus musculus [38] = assay: Biodistribution of compound in mice tail after 0.17 hr of intravenous injection; type: ADME, organism-based; details: in vivo; outline: as §2

NCCNC(=O)CN(CCN(CCN(CC(=O)O)CC(=O)O)CC(=O)O)CC(=O)O
dose excreted at 1 h [1]: 50.7%
ID (Mus musculus [2]): 50%
ID (Mus musculus [3]): 0.3%
ID (Mus musculus [4]): 2%
ID (Mus musculus [5]): 2.2% and 5.8%
ID (Mus musculus [6]): 73.6%
dose excreted at 1 h [7]: 0%
ID (Mus musculus [8]): 21.1% and 20.9%
ID (Mus musculus [9]): 1.3%
ID (Mus musculus [10]): 0.2%
ID (Mus musculus [11]): 1.1% and 4.5%
ID (Mus musculus [12]): 62.4%
ID (Mus musculus [13]): 1%
ID (Mus musculus [14]): 3.9%
ID (Mus musculus [15]): 4%
ID (Mus musculus [16]): 0.2%
ID (Mus musculus [17]): 1.9%
ID (Mus musculus [18]): 0%
dose excreted at 21 h [19]: 77.1%
ID (Mus musculus [20]): 69.5%
ID (Mus musculus [21]): 0.4%
ID (Mus musculus [22]): 2%
ID (Mus musculus [23]): 0.3%
ID (Mus musculus [24]): 0.8% and 1.4%
ID (Mus musculus [25]): 1.1%
ID (Mus musculus [26]): 0%
ID (Mus musculus [27]): 0.8% and 1.3%
ID (Mus musculus [28]): 2%
ID (Mus musculus [29]): 2.1% and 2.3%
ID (Mus musculus [30]): 0.4%
ID (Mus musculus [31]): 0.7%
ID (Mus musculus [32]): 0.4%
ID (Mus musculus [33]): 0.2% and 0.1%
ID (Mus musculus [34]): 2.9%
ID (Mus musculus [35]): 0.5%
ID (Mus musculus [36]): 0.1%
ID (Mus musculus [37]): 0.8%
ID (Mus musculus [38]): 3.8% and 3.7%
